Calls of active or inactive are those of the source. The calls are words filed in the database; no cut-off is given here.

The target in data set [1] is Acetylcholinesterase (Electrophorus electricus, UniProt O42275). Kind of data set: Inhibition of electrophorus electricus AChE.
In data set [2] the target is T1, Cholinesterase (Equus caballus, UniProt P81908). Kind of data set: Inhibition of equine serum BuChE after 15 mins.
In data set [3] the target is T1, Cholinesterase. Kind of data set: Inhibition of equine serum BuChE.
Data set [4] addresses T1, Cholinesterase. Kind of data set: Reversible competitive inhibition of equine BuChE by Lineweaver-burk plot analysis.
Data set [5] is described as follows: Toxicity against Artemia salina larvae assessed as larval mortality at 1000 ug/mL after 24 hrs relative to control. It counts as organism-based. As to conditions: in vivo, at 1000 µg/mL.
Data set [6] in a line: Acute oral toxicity in Swiss mouse by OECD up and down test guideline method. To be noted: in vivo.
Data set [7] deals with Cholinesterase (Mus musculus, UniProt Q03311). Kind of data set: Inhibition of BuChE in Swiss mouse liver homogenate by Ellman's assay. Format: tissue-based. In outline:
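Swiss mouse livers from 8-week-old males were washed in ice-cold 0.2 M potassium phosphate, pH 7.6, then homogenized 1:10 w/v in 0.1 M phosphate, pH 7.6. Homogenates were spun at 1000 g, 4 °C, 15 min. Compounds were made up in 0.2 M phosphate, pH 7.6. Activity was read by modified Ellman's method, with protein by Lowry. IC50 came from dose-response, triplicate means ± SD.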

The subject of data set [8] is Mus musculus. Kind of data set: In vivo inhibition of BuChE in Swiss mouse liver at 3 to 6 mg/kg, iv by Ellman's assay. Format: functional, organism-based.
In data set [9] the target is T2, Acetylcholinesterase (Mus musculus, UniProt P21836).
T2 sequence (P21836 whole entry): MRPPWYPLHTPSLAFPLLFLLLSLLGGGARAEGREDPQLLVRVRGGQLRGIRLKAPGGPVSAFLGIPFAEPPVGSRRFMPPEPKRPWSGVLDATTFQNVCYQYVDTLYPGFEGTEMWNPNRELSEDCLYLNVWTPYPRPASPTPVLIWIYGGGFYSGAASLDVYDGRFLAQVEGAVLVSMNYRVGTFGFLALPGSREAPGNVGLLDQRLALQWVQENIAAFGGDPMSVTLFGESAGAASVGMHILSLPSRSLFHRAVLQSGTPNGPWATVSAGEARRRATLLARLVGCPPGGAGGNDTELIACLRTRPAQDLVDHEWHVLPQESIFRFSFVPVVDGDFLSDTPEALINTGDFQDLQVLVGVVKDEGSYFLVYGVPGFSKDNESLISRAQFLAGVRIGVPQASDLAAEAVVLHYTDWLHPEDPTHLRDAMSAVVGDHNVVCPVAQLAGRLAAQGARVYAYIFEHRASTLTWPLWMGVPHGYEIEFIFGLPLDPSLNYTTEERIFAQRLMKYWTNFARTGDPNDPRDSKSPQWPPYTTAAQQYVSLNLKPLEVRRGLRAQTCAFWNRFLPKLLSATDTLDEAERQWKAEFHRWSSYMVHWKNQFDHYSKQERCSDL
Kind of data set: Inhibition of AChE in Swiss mouse liver homogenate using acetylthiocholine iodide as substrate by Ellman's assay.

Data set [10] has as its target Cholinesterase (Equus caballus) (UniProt P81908). As to the kind of experiment: Competitive inhibition of equine BuChE by Cornish-Bowden analysis.
Data set [11] is described as follows: Acute toxicity in iv dosed Swiss mouse. To be noted: in vivo.
Data set [12] concerns Artemia salina. As to the kind of experiment: Toxicity against Artemia salina larvae assessed as larval mortality after 24 hrs. It counts as organism-based. To be noted: in vivo. The procedure, abridged: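 A. salina nauplii were run per the Artoxkit M protocol: samples in saline were diluted 1:10 into saline medium, 10 larvae per well. Plates were held 24 h at 25 °C, and dead nauplii were counted by stereomicroscope. There were nine repeats per concentration, and LC50 came from dose-response. Negative controls were saline with and without 5% DMSO; potassium dichromate positive control ran 3.125–150 μg mL-1.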

The test system of data set [13] is Artemia salina. As to the kind of experiment: Toxicity against Artemia salina larvae assessed as larval mortality at 100 ug/mL after 24 hrs relative to control. It counts as organism-based. To be noted: in vivo.

Chain of Acetylcholinesterase (Electrophorus electricus, UniProt O42275) (O42275 whole entry): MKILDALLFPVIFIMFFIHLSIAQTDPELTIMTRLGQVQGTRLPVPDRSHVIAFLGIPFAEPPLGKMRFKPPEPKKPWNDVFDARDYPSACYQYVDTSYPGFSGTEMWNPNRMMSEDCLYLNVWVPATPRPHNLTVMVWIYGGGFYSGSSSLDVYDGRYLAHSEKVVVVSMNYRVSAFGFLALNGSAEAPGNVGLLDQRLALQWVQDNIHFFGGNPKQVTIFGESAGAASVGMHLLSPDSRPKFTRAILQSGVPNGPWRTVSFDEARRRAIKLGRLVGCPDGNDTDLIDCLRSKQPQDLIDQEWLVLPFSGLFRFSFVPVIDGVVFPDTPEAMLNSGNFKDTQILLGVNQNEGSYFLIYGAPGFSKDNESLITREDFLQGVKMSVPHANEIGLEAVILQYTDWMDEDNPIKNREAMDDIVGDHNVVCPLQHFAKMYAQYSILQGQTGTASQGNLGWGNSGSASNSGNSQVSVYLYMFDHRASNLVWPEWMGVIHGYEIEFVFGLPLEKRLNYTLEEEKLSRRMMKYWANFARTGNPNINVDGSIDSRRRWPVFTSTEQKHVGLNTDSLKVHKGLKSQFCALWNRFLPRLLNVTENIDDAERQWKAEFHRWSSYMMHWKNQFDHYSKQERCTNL
T1 sequence (P81908 whole entry): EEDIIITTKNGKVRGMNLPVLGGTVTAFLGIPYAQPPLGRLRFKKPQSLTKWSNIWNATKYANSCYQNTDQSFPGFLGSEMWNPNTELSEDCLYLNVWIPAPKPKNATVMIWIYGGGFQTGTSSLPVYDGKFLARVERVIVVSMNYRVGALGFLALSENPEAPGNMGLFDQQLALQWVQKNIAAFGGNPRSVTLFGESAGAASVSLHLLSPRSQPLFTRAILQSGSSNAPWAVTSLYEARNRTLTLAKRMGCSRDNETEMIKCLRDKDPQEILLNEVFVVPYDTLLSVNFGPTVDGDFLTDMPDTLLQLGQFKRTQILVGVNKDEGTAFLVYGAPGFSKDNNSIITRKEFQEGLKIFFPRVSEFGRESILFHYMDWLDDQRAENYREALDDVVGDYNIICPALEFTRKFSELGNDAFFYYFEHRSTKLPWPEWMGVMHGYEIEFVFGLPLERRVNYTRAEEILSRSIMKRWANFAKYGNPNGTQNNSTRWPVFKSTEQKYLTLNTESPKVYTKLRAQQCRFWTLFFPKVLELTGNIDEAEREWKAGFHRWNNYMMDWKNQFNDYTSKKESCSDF
Chain of Cholinesterase (Mus musculus, UniProt Q03311) (Q03311 whole entry): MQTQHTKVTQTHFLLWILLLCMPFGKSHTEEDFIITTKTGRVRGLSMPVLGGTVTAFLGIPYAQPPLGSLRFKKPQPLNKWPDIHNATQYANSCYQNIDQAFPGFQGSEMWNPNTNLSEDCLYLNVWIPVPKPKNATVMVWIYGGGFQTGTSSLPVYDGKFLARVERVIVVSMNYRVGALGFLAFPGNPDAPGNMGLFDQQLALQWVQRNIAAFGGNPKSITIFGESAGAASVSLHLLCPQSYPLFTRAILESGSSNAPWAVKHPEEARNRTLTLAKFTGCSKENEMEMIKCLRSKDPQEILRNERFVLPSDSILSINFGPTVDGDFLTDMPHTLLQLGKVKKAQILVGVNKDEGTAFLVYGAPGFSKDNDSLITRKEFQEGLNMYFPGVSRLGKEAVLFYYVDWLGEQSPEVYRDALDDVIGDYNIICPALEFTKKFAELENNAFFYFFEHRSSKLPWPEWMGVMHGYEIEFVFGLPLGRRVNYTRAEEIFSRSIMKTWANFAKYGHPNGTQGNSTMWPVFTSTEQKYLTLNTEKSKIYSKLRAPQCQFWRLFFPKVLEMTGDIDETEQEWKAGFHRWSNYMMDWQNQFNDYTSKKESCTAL
Chain of Cholinesterase (Equus caballus) (P81908 whole entry): as the sequence (P81908 whole entry) above

For `O=C1N(CC2CCN(Cc3ccccc3)CC2)c2ccccc2C1(O)c1ccccc1` (racemic), the values for the IC50 in data set [1] and in data set [2] were 193 µM and 6.61 µM, respectively.

For `Cl.O=C1N(CC2CCNCC2)c2ccccc2C1(O)c1ccccc1` (racemic), the IC50 in data set [1] amounted to 500 µM; in data set [3], 18.3 µM; in data set [7], 435 µM; in data set [9] it was 565 µM. For the same compound, in data set [4], affinity was put at a Ki of 41 µM. The mortality at 24 h, 1000 ug/mL in data set [5] was found to be 5%. In addition, in [6], the LD50 is 100 mg/kg. In addition, the inhibition result in [8] and in data set [10] was “Active” in each case.

Regarding `O=C1N(Cc2ccccc2)c2ccccc2C1(O)c1ccccc1` (racemic), the IC50 stood at 237 µM in data set [1] and 7.41 µM in data set [3].

In the case of `COc1cc2c(cc1OC)C(=O)C(CC1CCN(Cc3ccccc3)CC1)C2` (stereo not drawn) [DONEPEZIL], the mortality at 24 h, 1000 ug/mL in data set [5] was 26%. In [11], this compound had an LD50 of 3.7 mg/kg. The inhibition result in [8] was “Active”.

For POTASSIUM DICHROMATE, the LC50 in data set [12] is 15.04 µg/mL. Further, the Activity in [13] worked out at 100%.

Values taken from ChEMBL document CHEMBL4308913, “In silico, NMR and pharmacological evaluation of an hydroxyoxindole cholinesterase inhibitor” (Bioorg Med Chem, 2019).
